Assay results as given in ChEMBL document CHEMBL4706499, “PTG-0861: A novel HDAC6-selective inhibitor as a therapeutic strategy in acute myeloid leukaemia” (Eur J Med Chem, 2020).

How the values were obtained:
Histone deacetylase 7 = biological target: T1, Histone deacetylase 7 (Homo sapiens, UniProt Q8WUI4); assay: Inhibition of recombinant full length human HDAC7 expressed in SF9 baculovirus using FAM- labelled acetylated peptide as substrate measured by Electrophoretic mobility shift assay
T1 sequence (Q8WUI4 whole entry): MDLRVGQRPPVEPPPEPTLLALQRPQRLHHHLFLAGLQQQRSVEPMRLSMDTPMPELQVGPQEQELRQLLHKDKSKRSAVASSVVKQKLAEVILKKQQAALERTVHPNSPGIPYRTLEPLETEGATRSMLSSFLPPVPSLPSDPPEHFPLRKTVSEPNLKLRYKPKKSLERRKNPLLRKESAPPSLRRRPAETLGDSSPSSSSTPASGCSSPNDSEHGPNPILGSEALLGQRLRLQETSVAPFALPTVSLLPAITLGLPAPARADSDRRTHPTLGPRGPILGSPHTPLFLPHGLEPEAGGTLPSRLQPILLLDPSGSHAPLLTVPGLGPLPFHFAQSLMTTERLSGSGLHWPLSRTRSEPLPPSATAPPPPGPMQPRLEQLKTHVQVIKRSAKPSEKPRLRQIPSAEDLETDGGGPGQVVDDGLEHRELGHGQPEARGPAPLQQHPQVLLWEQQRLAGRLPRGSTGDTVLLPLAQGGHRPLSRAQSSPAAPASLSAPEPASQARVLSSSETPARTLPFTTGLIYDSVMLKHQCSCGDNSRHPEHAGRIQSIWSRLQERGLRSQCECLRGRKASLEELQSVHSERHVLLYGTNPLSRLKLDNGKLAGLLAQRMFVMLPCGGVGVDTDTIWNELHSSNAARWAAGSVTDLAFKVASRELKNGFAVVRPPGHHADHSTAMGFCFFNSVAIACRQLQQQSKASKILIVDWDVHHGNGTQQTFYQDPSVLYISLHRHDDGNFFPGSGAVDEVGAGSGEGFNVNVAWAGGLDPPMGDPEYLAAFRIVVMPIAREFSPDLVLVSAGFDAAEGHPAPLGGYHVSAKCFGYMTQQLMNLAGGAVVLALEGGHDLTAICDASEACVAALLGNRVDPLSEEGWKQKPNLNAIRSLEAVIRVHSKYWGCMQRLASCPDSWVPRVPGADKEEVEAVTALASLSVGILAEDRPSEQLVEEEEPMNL

[1] = biological target: T2, Protein deacetylase HDAC6 (Homo sapiens, UniProt Q9UBN7); assay: Inhibition of HDAC6 in human HeLa cells assessed by deacetylation measured after 15 mins by ELISA; assay type: cell-based
T2 sequence (Q9UBN7 whole entry): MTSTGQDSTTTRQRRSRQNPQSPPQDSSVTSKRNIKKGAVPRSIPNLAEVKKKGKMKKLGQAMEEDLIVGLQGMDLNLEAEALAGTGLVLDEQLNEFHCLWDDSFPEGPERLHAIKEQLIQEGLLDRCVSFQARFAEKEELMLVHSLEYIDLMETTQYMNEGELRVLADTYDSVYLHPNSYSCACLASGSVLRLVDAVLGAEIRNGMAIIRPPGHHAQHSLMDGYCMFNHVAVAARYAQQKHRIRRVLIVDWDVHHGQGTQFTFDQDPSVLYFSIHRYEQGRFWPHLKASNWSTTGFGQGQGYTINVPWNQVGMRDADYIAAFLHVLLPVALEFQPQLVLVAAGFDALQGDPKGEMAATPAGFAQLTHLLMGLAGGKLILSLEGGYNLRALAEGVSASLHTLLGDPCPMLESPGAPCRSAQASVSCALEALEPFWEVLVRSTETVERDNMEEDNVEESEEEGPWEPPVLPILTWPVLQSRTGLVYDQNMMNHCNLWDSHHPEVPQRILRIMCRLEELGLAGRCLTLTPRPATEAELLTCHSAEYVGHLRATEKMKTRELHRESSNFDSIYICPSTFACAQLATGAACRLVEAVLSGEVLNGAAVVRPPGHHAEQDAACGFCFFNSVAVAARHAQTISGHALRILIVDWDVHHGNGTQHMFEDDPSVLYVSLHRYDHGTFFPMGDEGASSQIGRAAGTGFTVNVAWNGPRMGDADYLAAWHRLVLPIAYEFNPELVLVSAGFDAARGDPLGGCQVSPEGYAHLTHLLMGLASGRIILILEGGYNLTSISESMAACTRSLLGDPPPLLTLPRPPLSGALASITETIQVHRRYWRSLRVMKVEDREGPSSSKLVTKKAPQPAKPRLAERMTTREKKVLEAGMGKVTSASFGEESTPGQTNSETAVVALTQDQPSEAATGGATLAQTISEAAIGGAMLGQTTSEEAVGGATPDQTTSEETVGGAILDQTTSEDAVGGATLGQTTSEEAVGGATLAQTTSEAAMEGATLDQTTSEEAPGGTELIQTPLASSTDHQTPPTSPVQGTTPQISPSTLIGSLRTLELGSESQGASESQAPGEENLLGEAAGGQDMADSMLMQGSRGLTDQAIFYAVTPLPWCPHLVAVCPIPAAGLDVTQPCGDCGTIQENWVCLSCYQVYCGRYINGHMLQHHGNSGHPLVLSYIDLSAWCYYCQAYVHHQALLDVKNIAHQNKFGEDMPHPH
Summary of the method: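 ELISA activity assay using HeLa-derived active HDAC6 coated on plates. A range of inhibitor concentrations was incubated with the enzyme, and deacetylation activity was monitored over time, with a 0.25 h read. The IC50 was taken from the inhibition profile.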

MV4-11 [2] = assay: Induction of apoptosis in human MV4-11 cells assessed as viable cells at 4 microM measured after 18 hrs by Annexin V/Propidium iodide stain based Flow cytometry assay (reference value: 53.27%); assay type: functional; settings: read-out: Activity
MV4-11 [3] = assay: Induction of apoptosis in human MV4-11 cells assessed as late apoptotic cells at 2 microM measured after 18 hrs by Annexin V/Propidium iodide stain based Flow cytometry assay (reference value: 4.91%); assay type: functional
[4] = Glutathione reactivity at pH 7.4 assessed as compound remaining measured by LC-MS/MS method; assay type: physicochemical
[5] = Efflux ratio of apparent permeability in human Caco2 cells measured after 2 hrs by LC-MS/MS method; assay type: ADME, cell-based; settings: Caco-2
Summary of the method: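 Bidirectional Caco-2 permeability was measured as Papp in the apical-to-basolateral and basolateral-to-apical directions. The efflux ratio was calculated from the two directional Papp values.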

[6] = AUC (last) in CD1 mouse at 20 mg/kg, ip measured after 24 hrs by LC/MS/MS method; assay type: ADME, organism-based; set-up: route intraperitoneal, dose 20 mg/kg, time 24 hrs; settings: in vivo

IC50 (Histone deacetylase 7): > 1000 nM
IC50 [1]: 590 nM
Stabilty [4]: 100%
efflux ratio at 2 h [5]: 0.71
AUC(0-t) at 24 h [6]: 190 ng·h/mL
SMILES: O=C(NO)c1ccc(CNC(=O)c2c(F)c(F)c(F)c(F)c2F)cc1
viability at 4 µM (MV4-11 [2]): 17.9%
Activity (MV4-11 [3]): 15.93%
